{"source": "ChEMBL document CHEMBL1772956", "about": "“Synthesis and binding affinity of novel mono- and bivalent morphinan ligands for κ, μ, and δ opioid receptors” (Bioorg Med Chem, 2011)", "note": "Calls of active or inactive are those of the source. The rule behind the calls is not given here."}
{"target": "T1, Mu-type opioid receptor (Homo sapiens, UniProt P35372)", "T1 sequence (P35372 whole entry)": "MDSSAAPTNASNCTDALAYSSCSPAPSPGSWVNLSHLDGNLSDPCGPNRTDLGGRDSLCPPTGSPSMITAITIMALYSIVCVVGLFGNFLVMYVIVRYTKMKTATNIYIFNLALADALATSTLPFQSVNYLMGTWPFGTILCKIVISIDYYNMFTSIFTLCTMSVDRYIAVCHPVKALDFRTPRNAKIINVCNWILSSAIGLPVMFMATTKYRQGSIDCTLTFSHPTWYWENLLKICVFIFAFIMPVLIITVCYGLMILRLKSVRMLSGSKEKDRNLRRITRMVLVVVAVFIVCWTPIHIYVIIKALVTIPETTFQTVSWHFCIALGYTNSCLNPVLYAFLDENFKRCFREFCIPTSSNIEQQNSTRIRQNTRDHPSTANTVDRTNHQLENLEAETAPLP", "assay": "Antagonist activity at human mu-opioid receptor expressed in CHO cells assessed as inhibition of DAMGO-induced [35S]GTPgammaS binding at 10 uM after 60 mins by scintillation counting", "assay_type": "functional, cell-based", "conditions": "not given", "procedure,_shortened": "(§1)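 Human μ receptor CHO membranes were incubated with 200 nM DAMGO to drive [35S]GTPγS (0.08 nM) binding, with 12 compound concentrations up to 10 μM, in Tris pH 7.4/GDP/MgCl2/EGTA/NaCl buffer, 60 min at 30°C. Nonspecific binding was with 10 μM GTPγS. Samples were filtered and counted.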"}
{"smiles": "O=C(CCCCCCCCC(=O)Nc1nc2cc3c(cc2s1)C[C@@H]1[C@@H]2CCCC[C@]32CCN1CC1CC1)Nc1nc2cc3c(cc2s1)C[C@@H]1[C@@H]2CCCC[C@]32CCN1CC1CC1", "inhibition": "inactive"}
{"target": "T1, Mu-type opioid receptor", "assay": "Antagonist activity at human mu-opioid receptor expressed in CHO cells assessed as inhibition of DAMGO-induced [35S]GTPgammaS binding after 60 mins by scintillation counting relative to control", "assay_type": "functional, cell-based", "conditions": "not given", "procedure,_shortened": "as §1", "units": {"Imax": "%"}}
{"smiles": "CO[C@@]12CCCC[C@@]13CCN(CC1CCC1)[C@@H]2Cc1ccc(OC(=O)CCCCCCCCC(=O)Oc2ccc4c(c2)[C@@]25CCCC[C@@]2(OC)[C@@H](C4)N(CC2CCC2)CC5)cc13", "Imax": 44}
{"target": "T2, Kappa-type opioid receptor (Homo sapiens, UniProt P41145)", "T2 sequence (P41145 whole entry)": "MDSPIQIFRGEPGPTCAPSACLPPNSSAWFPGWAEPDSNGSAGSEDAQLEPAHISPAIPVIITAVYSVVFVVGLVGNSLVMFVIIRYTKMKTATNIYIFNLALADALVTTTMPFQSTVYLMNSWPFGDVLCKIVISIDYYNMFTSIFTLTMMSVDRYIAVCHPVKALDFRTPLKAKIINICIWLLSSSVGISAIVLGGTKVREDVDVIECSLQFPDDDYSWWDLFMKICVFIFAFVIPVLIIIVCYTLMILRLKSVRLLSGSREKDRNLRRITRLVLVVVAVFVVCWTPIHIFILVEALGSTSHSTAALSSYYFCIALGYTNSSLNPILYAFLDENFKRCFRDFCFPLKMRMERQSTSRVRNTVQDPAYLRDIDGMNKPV", "assay": "Agonist activity at human kappa-opioid receptor expressed in CHO cells assessed as stimulation of [35S]GTPgammaS binding after 60 mins by scintillation counting relative to control", "assay_type": "functional, cell-based", "conditions": "not given", "procedure,_shortened": "(§2)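 Membranes from CHO cells stably expressing human κ or μ opioid receptor were incubated with 12 compound concentrations in 50 mM Tris-HCl pH 7.4 with 3 μM GDP, 3 mM MgCl2, 0.2 mM EGTA and 100 mM NaCl. [35S]GTPγS was 0.08 nM final, 60 min at 30°C, and 10 μM GTPγS gave nonspecific binding. Samples were filtered and counted. EC50 and Emax (% stimulation over basal) came from three experiments in triplicate.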", "units": {"Emax": "%"}}
{"smiles": "CO[C@@]12CCCC[C@@]13CCN(CC1CCC1)[C@@H]2Cc1ccc(OC(=O)CCCCCCCCC(=O)Oc2ccc4c(c2)[C@@]25CCCC[C@@]2(OC)[C@@H](C4)N(CC2CCC2)CC5)cc13", "Emax": 83}
{"smiles": "O=C(CCCCCCCCC(=O)Nc1nc2cc3c(cc2s1)C[C@@H]1[C@@H]2CCCC[C@]32CCN1CC1CC1)Nc1nc2cc3c(cc2s1)C[C@@H]1[C@@H]2CCCC[C@]32CCN1CC1CC1", "Emax": 130}
{"target": "T2, Kappa-type opioid receptor", "assay": "Agonist activity at human kappa-opioid receptor expressed in CHO cells assessed as stimulation of [35S]GTPgammaS binding after 60 mins by scintillation counting", "assay_type": "functional, cell-based", "conditions": "not given", "procedure,_shortened": "as §2", "units": {"EC50": "nM"}}
{"smiles": "CO[C@@]12CCCC[C@@]13CCN(CC1CCC1)[C@@H]2Cc1ccc(OC(=O)CCCCCCCCC(=O)Oc2ccc4c(c2)[C@@]25CCCC[C@@]2(OC)[C@@H](C4)N(CC2CCC2)CC5)cc13", "EC50": 2.4}
{"smiles": "O=C(CCCCCCCCC(=O)Nc1nc2cc3c(cc2s1)C[C@@H]1[C@@H]2CCCC[C@]32CCN1CC1CC1)Nc1nc2cc3c(cc2s1)C[C@@H]1[C@@H]2CCCC[C@]32CCN1CC1CC1", "EC50": 5.5}
{"target": "T1, Mu-type opioid receptor", "assay": "Agonist activity at human mu-opioid receptor expressed in CHO cells assessed as stimulation of [35S]GTPgammaS binding after 60 mins by scintillation counting", "assay_type": "functional, cell-based", "conditions": "not given", "procedure,_shortened": "as §2", "units": {"EC50": "nM"}}
{"smiles": "CO[C@@]12CCCC[C@@]13CCN(CC1CCC1)[C@@H]2Cc1ccc(OC(=O)CCCCCCCCC(=O)Oc2ccc4c(c2)[C@@]25CCCC[C@@]2(OC)[C@@H](C4)N(CC2CCC2)CC5)cc13", "EC50": 1.8}
{"smiles": "O=C(CCCCCCCCC(=O)Nc1nc2cc3c(cc2s1)C[C@@H]1[C@@H]2CCCC[C@]32CCN1CC1CC1)Nc1nc2cc3c(cc2s1)C[C@@H]1[C@@H]2CCCC[C@]32CCN1CC1CC1", "EC50": 130}
{"target": "T2, Kappa-type opioid receptor", "assay": "(§3) Antagonist activity at human kappa-opioid receptor expressed in CHO cells assessed as inhibition of U69593-induced [35S]GTPgammaS binding after 60 mins by scintillation counting", "assay_type": "functional, cell-based", "conditions": "cho"}
{"smiles": "O=C(CCCCCCCCC(=O)Nc1nc2cc3c(cc2s1)C[C@@H]1[C@@H]2CCCC[C@]32CCN1CC1CC1)Nc1nc2cc3c(cc2s1)C[C@@H]1[C@@H]2CCCC[C@]32CCN1CC1CC1", "IC50": "Not Active"}
{"target": "T2, Kappa-type opioid receptor", "assay": "as §3", "assay_type": "functional, cell-based", "conditions": "read-out: IC50", "units": {"IC50": "nM"}}
{"smiles": "CO[C@@]12CCCC[C@@]13CCN(CC1CCC1)[C@@H]2Cc1ccc(OC(=O)CCCCCCCCC(=O)Oc2ccc4c(c2)[C@@]25CCCC[C@@]2(OC)[C@@H](C4)N(CC2CCC2)CC5)cc13", "IC50": 17}
{"target": "T2, Kappa-type opioid receptor", "assay": "Antagonist activity at human kappa-opioid receptor expressed in CHO cells assessed as inhibition of U69593-induced [35S]GTPgammaS binding after 60 mins by scintillation counting relative to control", "assay_type": "functional, cell-based", "conditions": "not given"}
{"smiles": "CO[C@@]12CCCC[C@@]13CCN(CC1CCC1)[C@@H]2Cc1ccc(OC(=O)CCCCCCCCC(=O)Oc2ccc4c(c2)[C@@]25CCCC[C@@]2(OC)[C@@H](C4)N(CC2CCC2)CC5)cc13", "Imax": "43%"}
{"smiles": "O=C(CCCCCCCCC(=O)Nc1nc2cc3c(cc2s1)C[C@@H]1[C@@H]2CCCC[C@]32CCN1CC1CC1)Nc1nc2cc3c(cc2s1)C[C@@H]1[C@@H]2CCCC[C@]32CCN1CC1CC1", "Imax": "inactive"}
{"species": "Homo sapiens", "assay": "Selectivity ratio of Ki for human kappa opioid receptor over Ki for human mu opioid receptor", "conditions": "not given"}
{"smiles": "CO[C@@]12CCCC[C@@]13CCN(CC1CCC1)[C@@H]2Cc1ccc(OC(=O)CCCCCCCCC(=O)Oc2ccc4c(c2)[C@@]25CCCC[C@@]2(OC)[C@@H](C4)N(CC2CCC2)CC5)cc13", "Ratio Ki": 1}
{"smiles": "O=C(CCCCCCCCC(=O)Nc1nc2cc3c(cc2s1)C[C@@H]1[C@@H]2CCCC[C@]32CCN1CC1CC1)Nc1nc2cc3c(cc2s1)C[C@@H]1[C@@H]2CCCC[C@]32CCN1CC1CC1", "Ratio Ki": 24}
{"target": "T1, Mu-type opioid receptor", "assay": "Antagonist activity at human mu-opioid receptor expressed in CHO cells assessed as inhibition of DAMGO-induced [35S]GTPgammaS binding at 10 uM after 60 mins by scintillation counting relative to control", "assay_type": "functional, cell-based", "conditions": "not given", "procedure,_shortened": "as §1", "units": {"inhibition": "%"}}
{"smiles": "O=C(CCCCCCCCC(=O)Nc1nc2cc3c(cc2s1)C[C@@H]1[C@@H]2CCCC[C@]32CCN1CC1CC1)Nc1nc2cc3c(cc2s1)C[C@@H]1[C@@H]2CCCC[C@]32CCN1CC1CC1", "inhibition": 74}
{"target": "T2, Kappa-type opioid receptor", "assay": "biochemical", "assay_type": "cell-based, CHO", "conditions": "not given", "units": {"Ki": "nM"}}
{"smiles": "CO[C@@]12CCCC[C@@]13CCN(CC1CCC1)[C@@H]2Cc1ccc(OC(=O)CCCCCCCCC(=O)Oc2ccc4c(c2)[C@@]25CCCC[C@@]2(OC)[C@@H](C4)N(CC2CCC2)CC5)cc13", "Ki": 0.37}
{"smiles": "O=C(CCCCCCCCC(=O)Nc1nc2cc3c(cc2s1)C[C@@H]1[C@@H]2CCCC[C@]32CCN1CC1CC1)Nc1nc2cc3c(cc2s1)C[C@@H]1[C@@H]2CCCC[C@]32CCN1CC1CC1", "Ki": 0.37}
{"target": "T1, Mu-type opioid receptor", "assay": "Agonist activity at human mu-opioid receptor expressed in CHO cells assessed as stimulation of [35S]GTPgammaS binding after 60 mins by scintillation counting relative to control", "assay_type": "functional, cell-based", "conditions": "not given", "procedure,_shortened": "as §2", "units": {"Emax": "%"}}
{"smiles": "CO[C@@]12CCCC[C@@]13CCN(CC1CCC1)[C@@H]2Cc1ccc(OC(=O)CCCCCCCCC(=O)Oc2ccc4c(c2)[C@@]25CCCC[C@@]2(OC)[C@@H](C4)N(CC2CCC2)CC5)cc13", "Emax": 42}
{"smiles": "O=C(CCCCCCCCC(=O)Nc1nc2cc3c(cc2s1)C[C@@H]1[C@@H]2CCCC[C@]32CCN1CC1CC1)Nc1nc2cc3c(cc2s1)C[C@@H]1[C@@H]2CCCC[C@]32CCN1CC1CC1", "Emax": 25}
{"target": "Delta-type opioid receptor (Homo sapiens, UniProt P41143)", "sequence (P41143 whole entry)": "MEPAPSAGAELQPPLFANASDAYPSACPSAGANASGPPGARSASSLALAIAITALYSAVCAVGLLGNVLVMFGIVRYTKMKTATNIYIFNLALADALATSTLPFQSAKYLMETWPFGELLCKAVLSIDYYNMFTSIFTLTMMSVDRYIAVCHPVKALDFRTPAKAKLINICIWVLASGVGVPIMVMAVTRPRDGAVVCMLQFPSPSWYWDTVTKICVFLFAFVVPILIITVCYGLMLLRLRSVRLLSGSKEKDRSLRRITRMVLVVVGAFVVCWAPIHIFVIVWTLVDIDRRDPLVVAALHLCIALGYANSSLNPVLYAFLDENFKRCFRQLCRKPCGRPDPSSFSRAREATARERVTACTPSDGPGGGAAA", "assay": "Displacement of [3H]naltrindole from human delta-opioid receptor expressed in CHO cells after 3 hrs by scintillation counting", "assay_type": "cell-based", "conditions": "not given", "units": {"Ki": "nM"}}
{"smiles": "CO[C@@]12CCCC[C@@]13CCN(CC1CCC1)[C@@H]2Cc1ccc(OC(=O)CCCCCCCCC(=O)Oc2ccc4c(c2)[C@@]25CCCC[C@@]2(OC)[C@@H](C4)N(CC2CCC2)CC5)cc13", "Ki": 13}
{"smiles": "O=C(CCCCCCCCC(=O)Nc1nc2cc3c(cc2s1)C[C@@H]1[C@@H]2CCCC[C@]32CCN1CC1CC1)Nc1nc2cc3c(cc2s1)C[C@@H]1[C@@H]2CCCC[C@]32CCN1CC1CC1", "Ki": 170}
{"target": "T1, Mu-type opioid receptor", "assay": "biochemical", "assay_type": "cell-based, CHO", "conditions": "not given", "units": {"Ki": "nM"}}
{"smiles": "CO[C@@]12CCCC[C@@]13CCN(CC1CCC1)[C@@H]2Cc1ccc(OC(=O)CCCCCCCCC(=O)Oc2ccc4c(c2)[C@@]25CCCC[C@@]2(OC)[C@@H](C4)N(CC2CCC2)CC5)cc13", "Ki": 0.26}
{"smiles": "O=C(CCCCCCCCC(=O)Nc1nc2cc3c(cc2s1)C[C@@H]1[C@@H]2CCCC[C@]32CCN1CC1CC1)Nc1nc2cc3c(cc2s1)C[C@@H]1[C@@H]2CCCC[C@]32CCN1CC1CC1", "Ki": 8.8}
{"species": "Homo sapiens", "assay": "Selectivity ratio of Ki for human kappa opioid receptor over Ki for human delta opioid receptor", "conditions": "not given"}
{"smiles": "CO[C@@]12CCCC[C@@]13CCN(CC1CCC1)[C@@H]2Cc1ccc(OC(=O)CCCCCCCCC(=O)Oc2ccc4c(c2)[C@@]25CCCC[C@@]2(OC)[C@@H](C4)N(CC2CCC2)CC5)cc13", "Ratio Ki": 50}
{"smiles": "O=C(CCCCCCCCC(=O)Nc1nc2cc3c(cc2s1)C[C@@H]1[C@@H]2CCCC[C@]32CCN1CC1CC1)Nc1nc2cc3c(cc2s1)C[C@@H]1[C@@H]2CCCC[C@]32CCN1CC1CC1", "Ratio Ki": 460}
{"target": "T1, Mu-type opioid receptor", "assay": "Antagonist activity at human mu-opioid receptor expressed in CHO cells assessed as inhibition of DAMGO-induced [35S]GTPgammaS binding after 60 mins by scintillation counting", "assay_type": "functional, cell-based", "conditions": "not given", "procedure,_shortened": "as §1", "units": {"IC50": "nM"}}
{"smiles": "CO[C@@]12CCCC[C@@]13CCN(CC1CCC1)[C@@H]2Cc1ccc(OC(=O)CCCCCCCCC(=O)Oc2ccc4c(c2)[C@@]25CCCC[C@@]2(OC)[C@@H](C4)N(CC2CCC2)CC5)cc13", "IC50": 260}
